In ChEMBL document CHEMBL1157465, “Design, synthesis, and biological evaluation of novel 3-aryl-4-(1H-indole-3yl)-1,5-dihydro-2H-pyrrole-2-ones as vascular endothelial growth factor receptor (VEGF-R) inhibitors” (J Med Chem, 2008):

What was measured:
[1] = target: Vascular endothelial growth factor receptor 3 (Homo sapiens, UniProt P35916); assay: Inhibition of human recombinant VEGFR3
Procedure, shortened: (§1)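 Recombinant human tyrosine kinases (EPHB4, TIE2, VEGF-R2, VEGF-R3), expressed in Sf9 insect cells as GST- or His-fusions, with poly(Glu,Tyr) 4:1 as substrate. Conditions: 1 µM [γ-33P]ATP, pH 7.5 HEPES buffer with Mg/Mn, DTT and vanadate, 30 °C for 80 min, 1% DMSO. Ten concentrations were tested and IC50 came from scintillation counting of incorporated 33P.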

[2] = target: T1, Receptor-type tyrosine-protein kinase FLT3 (Homo sapiens, UniProt P36888); assay: Inhibition of human recombinant FLT3
T1 sequence (P36888 whole entry): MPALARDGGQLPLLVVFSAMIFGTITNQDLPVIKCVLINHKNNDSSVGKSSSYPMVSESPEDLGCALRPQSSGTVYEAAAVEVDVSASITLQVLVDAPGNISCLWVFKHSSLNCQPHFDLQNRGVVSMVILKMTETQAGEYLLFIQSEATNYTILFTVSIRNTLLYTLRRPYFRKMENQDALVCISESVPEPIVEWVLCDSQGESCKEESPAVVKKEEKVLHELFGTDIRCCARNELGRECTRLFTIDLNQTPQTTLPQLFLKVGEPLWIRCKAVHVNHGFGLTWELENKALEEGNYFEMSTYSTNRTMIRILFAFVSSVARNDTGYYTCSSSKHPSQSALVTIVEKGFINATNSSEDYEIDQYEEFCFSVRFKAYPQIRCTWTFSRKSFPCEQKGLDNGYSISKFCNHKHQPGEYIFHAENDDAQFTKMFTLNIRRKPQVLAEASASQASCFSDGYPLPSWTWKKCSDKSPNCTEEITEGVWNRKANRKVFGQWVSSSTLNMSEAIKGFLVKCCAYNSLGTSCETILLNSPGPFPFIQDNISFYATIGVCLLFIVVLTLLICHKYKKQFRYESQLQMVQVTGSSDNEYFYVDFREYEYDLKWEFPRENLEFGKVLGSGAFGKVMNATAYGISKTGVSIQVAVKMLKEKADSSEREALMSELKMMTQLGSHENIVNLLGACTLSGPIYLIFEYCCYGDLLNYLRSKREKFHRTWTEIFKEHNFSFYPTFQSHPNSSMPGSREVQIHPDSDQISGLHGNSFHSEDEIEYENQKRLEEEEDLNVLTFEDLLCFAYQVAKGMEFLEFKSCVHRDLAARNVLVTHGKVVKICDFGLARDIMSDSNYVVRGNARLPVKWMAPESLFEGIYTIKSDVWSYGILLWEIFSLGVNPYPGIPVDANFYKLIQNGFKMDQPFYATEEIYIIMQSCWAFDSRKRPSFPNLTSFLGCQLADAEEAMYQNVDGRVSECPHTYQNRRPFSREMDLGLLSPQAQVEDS
Procedure, shortened: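 Human kinases expressed in Sf9 cells via baculovirus as GST or His fusions and affinity purified. 33PanQinase assay in 60 mM HEPES-NaOH pH 7.5, 3 mM MgCl2, 3 mM MnCl2, 3 µM orthovanadate, 1.2 mM DTT, 1 µM [γ-33P]ATP, 1% DMSO; 30 °C, 80 min. Substrates: poly(Glu,Tyr) 4:1 for ERBB2, IGF1-R and SRC; poly(Ala,Glu,Lys,Tyr) 6:2:5:1 for FLT3. IC50 from 10 concentrations by scintillation counting.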

[3] = target: T2, Serine/threonine-protein kinase PLK4 (Homo sapiens, UniProt O00444); assay: Inhibition of human recombinant SAK
T2 sequence (O00444 whole entry): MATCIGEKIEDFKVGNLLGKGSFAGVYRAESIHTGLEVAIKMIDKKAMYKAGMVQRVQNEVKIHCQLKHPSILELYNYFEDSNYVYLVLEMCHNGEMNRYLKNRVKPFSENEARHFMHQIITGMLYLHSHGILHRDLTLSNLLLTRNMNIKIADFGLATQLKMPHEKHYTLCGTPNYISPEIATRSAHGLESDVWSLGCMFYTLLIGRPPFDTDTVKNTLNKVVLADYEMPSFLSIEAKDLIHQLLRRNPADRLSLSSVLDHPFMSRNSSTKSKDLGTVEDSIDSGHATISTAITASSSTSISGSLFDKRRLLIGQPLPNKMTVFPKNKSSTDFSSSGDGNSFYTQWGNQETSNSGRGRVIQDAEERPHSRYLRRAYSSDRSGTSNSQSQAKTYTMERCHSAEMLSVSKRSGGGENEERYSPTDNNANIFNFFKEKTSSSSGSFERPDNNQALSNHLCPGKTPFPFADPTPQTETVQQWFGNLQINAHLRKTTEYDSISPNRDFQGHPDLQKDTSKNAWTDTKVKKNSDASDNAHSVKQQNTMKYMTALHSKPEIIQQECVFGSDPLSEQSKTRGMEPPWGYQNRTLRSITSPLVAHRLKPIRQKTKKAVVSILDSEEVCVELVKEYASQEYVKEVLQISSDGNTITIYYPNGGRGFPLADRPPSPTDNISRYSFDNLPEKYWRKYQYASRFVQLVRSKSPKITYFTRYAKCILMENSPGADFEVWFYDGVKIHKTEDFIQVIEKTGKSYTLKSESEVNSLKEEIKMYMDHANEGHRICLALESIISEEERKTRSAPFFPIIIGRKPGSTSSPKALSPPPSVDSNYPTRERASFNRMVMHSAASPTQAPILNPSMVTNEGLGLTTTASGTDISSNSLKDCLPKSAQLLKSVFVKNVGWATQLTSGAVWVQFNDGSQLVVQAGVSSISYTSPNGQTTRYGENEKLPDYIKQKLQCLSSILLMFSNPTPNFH
Procedure, shortened: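 Human kinase expressed from cDNA in Sf9 cells (baculovirus) as GST- or His-tagged protein, affinity-purified. 10 compound concentrations, 1% DMSO final, 30 °C for 80 min. Stopped with H₃PO₄, 33P incorporation counted, IC50 derived.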

[4] = target: Vascular endothelial growth factor receptor 2 (Homo sapiens, UniProt P35968); assay: Inhibition of human recombinant VEGFR2; procedure, shortened: as §1
Chain of Vascular endothelial growth factor receptor 2 (P35968 whole entry): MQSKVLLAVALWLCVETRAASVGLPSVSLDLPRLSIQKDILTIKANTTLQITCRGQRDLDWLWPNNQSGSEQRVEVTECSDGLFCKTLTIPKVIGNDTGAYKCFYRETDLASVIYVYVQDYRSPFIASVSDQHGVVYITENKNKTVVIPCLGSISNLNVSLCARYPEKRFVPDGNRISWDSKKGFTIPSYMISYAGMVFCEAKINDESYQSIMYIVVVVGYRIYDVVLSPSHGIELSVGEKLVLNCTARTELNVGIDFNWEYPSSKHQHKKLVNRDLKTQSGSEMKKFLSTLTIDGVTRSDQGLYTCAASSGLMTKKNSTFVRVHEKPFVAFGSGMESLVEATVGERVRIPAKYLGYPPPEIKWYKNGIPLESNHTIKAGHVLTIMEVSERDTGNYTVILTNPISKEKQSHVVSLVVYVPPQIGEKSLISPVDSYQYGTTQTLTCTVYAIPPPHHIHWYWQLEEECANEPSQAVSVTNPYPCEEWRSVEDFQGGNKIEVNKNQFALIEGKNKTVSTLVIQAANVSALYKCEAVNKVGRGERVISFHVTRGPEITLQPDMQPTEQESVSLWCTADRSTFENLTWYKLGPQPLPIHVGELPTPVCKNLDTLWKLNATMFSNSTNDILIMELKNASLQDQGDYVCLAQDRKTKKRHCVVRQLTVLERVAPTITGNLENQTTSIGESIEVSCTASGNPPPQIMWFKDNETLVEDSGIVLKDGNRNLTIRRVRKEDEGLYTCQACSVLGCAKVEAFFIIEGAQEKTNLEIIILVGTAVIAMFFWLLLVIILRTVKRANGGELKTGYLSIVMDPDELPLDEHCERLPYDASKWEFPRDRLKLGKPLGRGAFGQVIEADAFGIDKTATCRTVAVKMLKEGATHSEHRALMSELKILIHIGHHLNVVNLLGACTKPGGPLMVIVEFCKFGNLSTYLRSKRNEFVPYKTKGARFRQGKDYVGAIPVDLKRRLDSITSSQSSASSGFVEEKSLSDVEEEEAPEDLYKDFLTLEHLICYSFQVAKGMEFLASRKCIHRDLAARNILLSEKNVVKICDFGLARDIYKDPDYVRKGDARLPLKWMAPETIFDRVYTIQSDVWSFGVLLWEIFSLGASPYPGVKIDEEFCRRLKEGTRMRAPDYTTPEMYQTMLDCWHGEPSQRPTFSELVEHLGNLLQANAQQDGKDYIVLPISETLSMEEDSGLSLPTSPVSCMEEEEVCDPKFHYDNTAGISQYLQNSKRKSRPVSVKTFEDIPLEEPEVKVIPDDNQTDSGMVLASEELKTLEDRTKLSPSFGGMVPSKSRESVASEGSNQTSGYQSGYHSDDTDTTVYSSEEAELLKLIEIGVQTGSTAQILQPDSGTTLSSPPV

Chain of Vascular endothelial growth factor receptor 3 (P35916 whole entry, the tested form may be a part): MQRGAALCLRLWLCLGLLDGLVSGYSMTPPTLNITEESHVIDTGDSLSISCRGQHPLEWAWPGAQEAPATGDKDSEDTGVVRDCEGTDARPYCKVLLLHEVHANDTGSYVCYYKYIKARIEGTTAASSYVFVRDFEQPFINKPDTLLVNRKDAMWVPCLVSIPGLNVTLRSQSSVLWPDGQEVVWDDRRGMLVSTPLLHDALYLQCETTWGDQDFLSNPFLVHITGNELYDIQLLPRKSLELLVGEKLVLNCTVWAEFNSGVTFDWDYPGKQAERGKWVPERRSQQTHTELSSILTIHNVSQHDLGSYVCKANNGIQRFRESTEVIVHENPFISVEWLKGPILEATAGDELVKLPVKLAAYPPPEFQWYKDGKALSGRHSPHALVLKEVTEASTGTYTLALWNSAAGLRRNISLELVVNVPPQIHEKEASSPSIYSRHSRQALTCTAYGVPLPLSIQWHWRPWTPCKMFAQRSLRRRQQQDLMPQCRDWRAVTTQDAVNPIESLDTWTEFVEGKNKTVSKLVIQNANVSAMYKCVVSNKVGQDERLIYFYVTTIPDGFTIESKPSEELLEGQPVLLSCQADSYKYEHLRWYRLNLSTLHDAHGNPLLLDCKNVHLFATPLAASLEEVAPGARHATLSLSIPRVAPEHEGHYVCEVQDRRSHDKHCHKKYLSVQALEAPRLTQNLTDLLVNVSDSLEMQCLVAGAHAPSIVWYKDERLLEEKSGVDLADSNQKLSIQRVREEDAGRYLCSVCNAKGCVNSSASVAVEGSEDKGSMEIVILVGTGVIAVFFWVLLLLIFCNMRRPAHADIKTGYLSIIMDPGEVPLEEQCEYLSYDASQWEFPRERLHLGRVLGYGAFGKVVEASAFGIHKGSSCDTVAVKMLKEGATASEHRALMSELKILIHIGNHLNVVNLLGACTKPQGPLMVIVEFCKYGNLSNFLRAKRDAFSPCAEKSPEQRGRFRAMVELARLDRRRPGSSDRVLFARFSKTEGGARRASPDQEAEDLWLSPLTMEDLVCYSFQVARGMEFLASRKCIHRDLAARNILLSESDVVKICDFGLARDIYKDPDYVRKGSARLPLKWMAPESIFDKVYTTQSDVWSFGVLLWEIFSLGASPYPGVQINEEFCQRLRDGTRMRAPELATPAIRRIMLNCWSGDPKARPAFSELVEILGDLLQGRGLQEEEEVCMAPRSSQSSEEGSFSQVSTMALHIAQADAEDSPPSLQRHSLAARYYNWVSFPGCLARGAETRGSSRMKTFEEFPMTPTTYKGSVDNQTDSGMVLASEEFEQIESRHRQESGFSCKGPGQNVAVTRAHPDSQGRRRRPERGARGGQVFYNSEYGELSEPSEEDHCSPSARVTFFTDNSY

Row | IC50 [1] [µM] | IC50 [2] [µM] | IC50 [3] [µM] | IC50 [4] [µM] | Compound
1 | 2.5 | 3 | 16 | 4.2 | COc1cc(C2=C(c3cn(CC(O)CO)c4ccccc34)CNC2=O)cc(OC)c1OC (centres undefined)
2 | 8.7 | 9.9 | 12 | 13 | COc1ccc(C2=C(c3c[nH]c4ccccc34)C(=O)NC2)cc1
3 | 9.4 | 2.2 | 7.7 | 11 | COc1cc(C2=C(c3c[nH]c4ccccc34)C(=O)NC2)cc(OC)c1OC
4 | 0.037 | 6.1 | 10 | 0.031 | COc1cc(C2=C(c3c[nH]c4ccccc34)CNC2=O)cc(OC)c1OC

Row | Compound | IC50 [1] [µM] | IC50 [2] [µM] | IC50 [3] [µM] | IC50 [4] [µM]
5 | COc1cc(C2=C(c3cn(COC(C)(C)C)c4ccccc34)CNC2=O)cc(OC)c1OC | 4.8 | 20 | 28 | 4.4
6 | COc1cc(C2=C(c3cn(C)c4ccccc34)C(=O)NC2)cc(OC)c1OC | 11 | 5 | 9.2 | 15
